The values below come from ChEMBL document CHEMBL1125469, “"Mixed inhibitor-prodrug" as a new approach toward systemically active inhibitors of enkephalin-degrading enzymes” (1992).

Common to all, as to assay type: functional
Experiment [1] concerns Mus musculus. Description: Compound (20 mg/kg) was evaluated for the antinociceptive response after intravenous administration using hot-plat test (55+/-1 degree Celsius) in mice(for jump latency time) at the dose of 0.57*10e-6 mol/mouse. Put shortly: (§1)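 Mice on a hot plate held at 55 ± 0.5 °C inside a glass cylinder, tested 15 min after iv dosing. Read-out was latency to jump, with a 240 s cutoff. % analgesia = (test − control latency)/(cutoff − control latency) × 100. Groups compared by ANOVA followed by Dunnett's t test.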

For experiment [2], the system named is Mus musculus. Description: Compound (20 mg/kg) was evaluated for the percentage of analgesic effect in mice at the time of 15 min after intravenous administration of dose 0.57*10e-6 mol/mouse. Put shortly:
as §1

The subject of experiment [3] is Mus musculus. Description: Compound was evaluated for the antinociceptive response after intravenous administration using hot-plat test (55+/-1 degree Celsius) in mice (for jump latency time) at the dose of 0.75*10e-6 mol/mice and 0.46*10e-6 mol/mice respectively. Put shortly:
as §1

Experiment [4] concerns Mus musculus. Description: Compound was evaluated for the percentage of analgesic effect in mice at the time of 15 min after intravenous administration of dose 0.75*10e-6 mol/mice and 0.46*10e-6 mol/mice respectively. Put shortly: as §1
In experiment [5] the test system is Mus musculus. Description: Compound was evaluated for the antinociceptive response after intravenous administration using hot-plat test (55+/-1 degree Celsius) in mice (for jump latency time) at the dose of 10 mg/kg. Put shortly: as §1
In experiment [6] the test system is Mus musculus. Description: Compound was evaluated for the antinociceptive response after intravenous administration using hot-plat test (55+/-1 degree Celsius) in mice (for jump latency time) at the dose of 5 mg/kg. Put shortly: as §1
For experiment [7], the system named is Mus musculus. Description: Compound was evaluated for the antinociceptive response after intravenous administration using hot-plat test (55+/-1 degree Celsius) in mice (for jump latency time) at the dose of 0 mg/kg. Put shortly:
as §1

Experiment [8] concerns Mus musculus. Description: Compound was evaluated for the percentage of analgesic effect in mice at the time of 15 min after intravenous administration of dose 10 mg/kg. Put shortly: as §1
Experiment [9] relates to Mus musculus. Description: Compound was evaluated for the antinociceptive response after intravenous administration using hot-plat test (55+/-1 degree Celsius) in mice (for jump latency time) at the dose of 1 mg/kg. Put shortly:
as §1

The subject of experiment [10] is Mus musculus. Description: Compound was evaluated for the percentage of analgesic effect in mice at the time of 15 min after intravenous administration of dose 5 mg/kg. Put shortly: as §1
The test system of experiment [11] is Mus musculus. Description: Compound was evaluated for the percentage of analgesic effect in mice at the time of 15 min after intravenous administration of dose 1 mg/kg. Put shortly:
as §1

Take `CSCCC(N)CSSCC(Cc1ccccc1)C(=O)NC(Cc1ccccc1)C(=O)OCc1ccccc1` (stereo not given): the Jump latency time in experiment [1] is 236 s. Also, the Analgesia in experiment [2] was 92.1%.
Take `CSCCC(N)CSSCC(N)CCSC.O=C(NC(Cc1ccccc1)C(=O)OCc1ccccc1)C(CSSCC(Cc1ccccc1)C(=O)NC(Cc1ccccc1)C(=O)OCc1ccccc1)Cc1ccccc1` (stereo not given): the Jump latency time in [3] was determined as 126 s. In experiment [4], this compound gave an Analgesia of 32.2%.
Regarding `N[C@H](CSC(=O)CCC(=O)SCC(Cc1ccccc1)C(=O)NCC(=O)OCc1ccccc1)Cc1ccccc1` (stereo not given in full), the Jump latency time was found to be 71.7 s in experiment [5], 46.5 s in [6] and 48.7 s in experiment [7]. Also, the Analgesia in [8] turned out to be 12%.
As to `CC(=O)SCC(Cc1ccccc1)C(=O)NCC(=O)SC[C@@H](N)Cc1ccccc1` (stereo not given in full), the Jump latency time in [5] was found to be 143 s; in experiment [6] it was 80.4 s; in experiment [7], 56.7 s; in [9], 74.1 s. Moreover, the Analgesia in [8] was determined as 63%; in [10] it was 13%; in [11], 9%.
